Measurements collected from several papers.
Protocols differ between the studies behind these lines.
Target: Activin receptor type-2A (ACVR2A, Homo sapiens, UniProt P27037)

Compound	effect on	action	method	tested at	endpoint	value
Cc1ccc(C(=O)Nc2ccc(CN3CCN(C)CC3)c(C(F)(F)F)c2)cc1C#Cc1cnc2cccnn12	enzyme activity			23.5 nM	remaining activity	86%
COc1cc(Cl)c(C(=O)N[C@@H](CN[C@H]2CC[C@@H](N)CC2)Cc2ccc(C#N)cc2)cc1-c1ccc(CN[C@H](C)c2ccc(C)cc2)o1	enzyme activity	inhibitor		1 µM	remaining activity	94%
CCN1CCC2(CC1)NC(=O)c1c(c3ccc(Cl)c(Cl)c3n1C)C2C#N (racemic)	thermal stability		DSF	10 µM	ΔTm	0.1 °C
COc1cccc(CNC(=O)c2nc3scc(COCc4ccc(C(=O)O)cc4)c3c(=O)[nH]2)c1	cell-free assay		competition with immobilised ligand	1 µM	remaining binding	92.9%
CC(C)(C)c1nc(-c2cccc(NS(=O)(=O)c3c(F)cccc3F)c2F)c(-c2ccnc(N)n2)s1	enzyme activity	inhibitor	radiometric	1 µM	remaining activity	9%
Nc1ncnc2occ(-c3ccc(NC(=O)Nc4cc(C(F)(F)F)ccc4F)cc3)c12	cell-free assay			20 µM	remaining signal	45%
CCC(=O)N[C@H]1CC[C@@H](C(=O)N(C)c2ccc(-c3nc4ccccc4o3)cc2)C1	cell-free assay		competition with immobilised ligand	1 µM	remaining binding	98%
Cn1c2c(Cl)c(Cl)ccc2c2cc[nH]c(=O)c21	thermal stability		DSF	10 µM	ΔTm	2.7 °C
CC(C)(C)c1nc2c(s1)c1nc(N)ncc1c1ccc(NS(=O)(=O)c3c(F)cccc3F)c(F)c12	enzyme activity	inhibitor	radiometric	1 µM	remaining activity	74%
Cc1ccc(C(=O)NCc2ccsc2)cc1C#Cc1cn(C(C)C)c2ncnc(N)c12	enzyme activity	inhibitor		1 µM	activity vs control	93%
Cn1c2c(Cl)c(Cl)ccc2c2cc(N)[nH]c(=O)c21	thermal stability		DSF	10 µM	ΔTm	0.6 °C
CN1CC(Oc2cnc(C#N)cc2-c2ccn3nc(NC(=O)C4CC4)cc3c2)C1	enzyme activity	inhibitor		1 µM	inhibition	7%
